The results in this text go back to ChEMBL document CHEMBL4138171, “Design, synthesis and biological evaluation of novel aryldiketo acids with enhanced antibacterial activity against multidrug resistant bacterial strains” (Eur J Med Chem, 2018).

Data set [1] concerns Enterococcus faecalis. Briefly: Antibacterial activity against Enterococcus faecalis NCTC 12697 after 16 hrs by microdilution method. The data set is classed as functional. The conditions noted are these: NCTC 12697, 16 h. A digest of the protocol: (§1)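 Broth microdilution in cation-adjusted Mueller-Hinton broth (20 mg/l Ca2+, 10 mg/L Mg2+), inoculum 5×10^5 CFU/mL. Compounds from DMSO stocks, final DMSO <1%, tested over 0.12–128 µg/ml. Incubated 37 °C and read visually after 16 h. MIC is the lowest concentration with no visible growth, determined at least twice and converted to µmol/L.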
For orientation: Dilution methods test growth across graded concentrations, often in twofold steps.

In data set [2] the test system is Bacillus subtilis. Briefly: Antibacterial activity against Bacillus subtilis NCTC 10400 after 16 hrs by microdilution method. The data set is classed as functional. The note with it: NCTC 10400, 16 h. The method in brief:
as §1

The subject of data set [3] is Staphylococcus aureus. Briefly: Antibacterial activity against methicillin-sensitive Staphylococcus aureus NCTC 12981 after 16 hrs by microdilution method. Format: functional. The conditions noted are these: NCTC 12981, 16 h. The method in brief:
as §1

Data set [4] relates to Staphylococcus aureus. Briefly: Antibacterial activity against methicillin-resistant Staphylococcus aureus NCTC 13373 after 16 hrs by microdilution method. Format: functional. The note with it: NCTC 13373, 16 h. The method in brief:
(§2)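 Broth microdilution in cation-adjusted Mueller-Hinton broth (20 mg/l Ca2+, 10 mg/L Mg2+), inoculum 5×10^5 CFU/mL. Compounds in DMSO, solvent under 1% in well, tested over 0.12-128 µg/ml. […] Each determined at least twice; values converted to µmol/L.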

The test system of data set [5] is Staphylococcus aureus. Briefly: Antibacterial activity against Norfloxacin-resistant Staphylococcus aureus 1199B over-expressing NorA after 16 hrs by microdilution method. Format: functional. A digest of the protocol:
as §2

The test system of data set [6] is Staphylococcus aureus. Briefly: Antibacterial activity against erythromycin-resistant Staphylococcus aureus RN4220 after 16 hrs by microdilution method. The data set is classed as functional. The conditions noted are these: RN4220, 16 h. A digest of the protocol:
as §2

For data set [7], the system named is Staphylococcus aureus. Briefly: Antibacterial activity against Staphylococcus aureus EMRSA-15 after 16 hrs by microdilution method. The conditions noted are these: EMRSA-15, 16 h. The data set is classed as functional. A digest of the protocol: as §1
For data set [8], the system named is Staphylococcus aureus. Briefly: Antibacterial activity against tetracycline/methicillin-resistant Staphylococcus aureus XU212 after 16 hrs by microdilution method. The note with it: XU212, 16 h. The data set is classed as functional. A digest of the protocol: as §2
The subject of data set [9] is Escherichia coli. Briefly: Antibacterial activity against Escherichia coli NCTC 12241 after 16 hrs by microdilution method. Format: functional. The note with it: NCTC 12241, 16 h. A digest of the protocol: as §1
A short description of data set [10]: Cytotoxicity against human MRC5 cells. The data set is classed as cell-based.
Data set [11] concerns Staphylococcus aureus. Briefly: Potency index, ratio of norfloxacin MIC to test compound MIC for Norfloxacin-resistant Staphylococcus aureus 1199B over-expressing NorA. The data set is classed as functional.
In data set [12] the target is T1, Albumin (Homo sapiens, UniProt P02768). Briefly: Binding affinity to human serum albumin at 303K by Van't Hoff plot method. Format: ADME. The conditions noted are these: isolated protein. A digest of the protocol: (§3)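 Fatty acid-free HSA held at 5 × 10^-7 M in 30 mM PBS pH 7.38, titrated with compound DMSO stock at 0.5–8 molar equivalents (final DMSO ≤2%). Equilibrated 20 min after each addition. Fluorescence excitation 280 nm, emission 300–450 nm, PBS background subtracted. Quenching recorded at 293, 303 and 310 K and analysed by Stern-Volmer, molar ratio and van't Hoff treatment.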
T1 sequence (P02768 whole entry): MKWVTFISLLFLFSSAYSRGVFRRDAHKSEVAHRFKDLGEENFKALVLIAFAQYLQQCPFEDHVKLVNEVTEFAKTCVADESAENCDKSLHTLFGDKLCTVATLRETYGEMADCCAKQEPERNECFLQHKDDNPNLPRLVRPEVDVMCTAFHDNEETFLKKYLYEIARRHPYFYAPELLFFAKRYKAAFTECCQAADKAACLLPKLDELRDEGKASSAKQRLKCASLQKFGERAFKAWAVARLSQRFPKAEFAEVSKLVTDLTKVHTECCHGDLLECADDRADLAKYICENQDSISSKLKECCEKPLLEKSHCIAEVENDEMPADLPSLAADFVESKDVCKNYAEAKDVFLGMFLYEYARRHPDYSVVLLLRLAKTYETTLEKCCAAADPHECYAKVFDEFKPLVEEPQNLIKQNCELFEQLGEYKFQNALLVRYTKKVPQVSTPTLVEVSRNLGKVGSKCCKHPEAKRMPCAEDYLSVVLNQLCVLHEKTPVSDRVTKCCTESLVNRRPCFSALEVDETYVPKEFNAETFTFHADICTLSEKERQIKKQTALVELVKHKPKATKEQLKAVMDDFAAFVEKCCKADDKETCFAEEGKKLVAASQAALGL

For data set [13], the target named is T1, Albumin. Briefly: Binding affinity to human serum albumin at 310K by Van't Hoff plot method. The data set is classed as ADME. The conditions noted are these: isolated protein. The method in brief: as §3
In data set [14] the target is T1, Albumin. Briefly: Binding affinity to human serum albumin at 293K by Van't Hoff plot method. Format: ADME. The conditions noted are these: isolated protein. The method in brief:
as §3

In data set [15] the target is T1, Albumin. Briefly: Binding affinity to human serum albumin at 293K by Stern-Volmer plot method. Format: ADME. The note with it: isolated protein. The method in brief: as §3
The target of data set [16] is T1, Albumin. Briefly: Binding affinity to human serum albumin at 303K by Stern-Volmer plot method. Format: ADME. The conditions noted are these: isolated protein. A digest of the protocol: as §3
Data set [17] deals with T1, Albumin. Briefly: Binding affinity to human serum albumin at 310K by Stern-Volmer plot method. Format: ADME. The conditions noted are these: isolated protein. The method in brief: as §3
Data set [18] addresses T1, Albumin. Briefly: Binding affinity to human serum albumin at 293K by fluorescence spectroscopic method. Format: ADME. The note with it: isolated protein. A digest of the protocol: as §3
The target in data set [19] is T1, Albumin. Briefly: Binding affinity to human serum albumin at 303K by fluorescence spectroscopic method. The note with it: isolated protein. Format: ADME. A digest of the protocol: as §3
Data set [20] deals with T1, Albumin. Briefly: Binding affinity to human serum albumin at 310K by fluorescence spectroscopic method. Format: ADME. The note with it: isolated protein. A digest of the protocol: as §3
Data set [21] addresses T1, Albumin. Briefly: Binding affinity to human serum albumin assessed as Gibbs free energy change at 293K by Van't Hoff plot method. Format: ADME. The note with it: isolated protein. A digest of the protocol: as §3
Data set [22] addresses T1, Albumin. Briefly: Binding affinity to human serum albumin assessed as Gibbs free energy change at 303K by Van't Hoff plot method. Format: ADME. The conditions noted are these: isolated protein. A digest of the protocol: as §3
Data set [23] addresses T1, Albumin. Briefly: Binding affinity to human serum albumin assessed as Gibbs free energy change at 310K by Van't Hoff plot method. The data set is classed as ADME. The note with it: isolated protein. The method in brief:
as §3

The target in data set [24] is T1, Albumin. Briefly: Binding affinity to human serum albumin assessed as change in enthalpy at 293K by Van't Hoff plot method. The data set is classed as ADME. The note with it: isolated protein. A digest of the protocol:
as §3

Data set [25] deals with T1, Albumin. Briefly: Binding affinity to human serum albumin assessed as change in entropy at 293K by Van't Hoff plot method. The note with it: isolated protein. The data set is classed as ADME. The method in brief: as §3
Data set [26] can be described thus: Acidity constant, pKa of the compound at 5 x 10^-5 M by UV/Vis spectrophotometric titration method. The data set is classed as physicochemical. The method in brief: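 Spectrophotometric titration at 20 ± 0.5 °C of a 5 × 10^-5 M working solution (ethanol, then 10 mM phosphate buffer pH 10.44, I = 0.1 M NaCl). Acidified stepwise with H3PO4 to pH ~4, with pH monitored continuously. UV/Vis spectra 210–600 nm against blank. pKa2 taken from the slope of the linearized absorbance equation. Three sets; mean ± 95% CI.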

The nature of data set [27]: Octanol/phosphate buffer distribution co-efficient, log D of the compound at 7.4 by shake-flask method. The note with it: pH 7.4. Format: physicochemical. The method in brief:
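Shake-flask partition between octanol and 10 mM phosphate buffer pH 7.4. Compound stock 5.0 × 10^-3 M in buffer-saturated octanol. Aqueous concentration measured spectrophotometrically against a calibration curve; octanol concentration taken by difference. Three octanol/buffer volume ratios; mean ± 95% CI.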

In general, MIC refers to the lowest concentration found to suppress growth. As a reminder, the IC90 is the concentration needed for an effect of 90%. The low end stands for greater potency, the high end for weaker potency. Usually pKa stands for the pH at which an ionisable group is half protonated. Low readings indicate a group that gives up its proton readily, high ones a group that holds its proton tightly. Broadly, the logD is lipophilicity at a set pH, counting ionised and neutral species. The low end stands for a more hydrophilic compound, the high end for a more lipophilic compound.

On to `CC(C)c1cc(C(C)C)c(C(=O)/C=C(\O)C(=O)O)c(C(C)C)c1`, for which the MIC was > 128 µg/mL in data set [1]; 25 µM in data set [2]; 13 µM in data set [3]; > 128 µg/mL in data set [4]; 25 µM in data set [5]; 50 µM in data set [6]. Besides, the MIC in data set [7] was 25 µM; in data set [8] it was 50 µM; in [9] it was > 128 µg/mL. The molecule also returned an IC90 in data set [10] of 90 µM.

For `CCc1cc(CC)c(C(=O)/C=C(\O)C(=O)O)c(CC)c1`, the MIC in data set [5] was 116 µM; in [6], 232 µM; in [7] it was 232 µM; in data set [8], 232 µM; in [9] it was > 128 µg/mL. In addition, in data set [11], the Ratio came out at 10.

With `O=C(O)/C(O)=C/C(=O)c1cc(C2CCCCC2)ccc1C1CCCCC1`, the lnK in data set [12] stood at 14.29 M⁻¹; in [13] it was 14.21 M⁻¹; in data set [14] it was 14.36 M⁻¹. Also, the MIC stood at 6 µM in data set [1]; 125 µM in [2]; 11 µM in [3]; 11 µM in data set [4]; 11 µM in data set [5]; 11 µM in data set [6]. Also, the MIC in [7] was 22 µM; in data set [8], 11 µM; in data set [9] it was > 128 µg/mL. The IC90 in data set [10] was 30 µM. Moreover, the KSV in data set [15] came out at 1.72 ×10⁶ /M; in data set [16] it was 1.6 ×10⁶ /M; in data set [17], 1.48 ×10⁶ /M. Further, the Ka in [15] came out at 1.06 ×10⁶ /M; in [16] it was 1.02 ×10⁶ /M; in data set [17] it was 0.95 ×10⁶ /M. The Kq in data set [15] was found to be 2.42 ×10¹⁴ /M/s; in [16], 2.26 ×10¹⁴ /M/s; in [17], 2.09 ×10¹⁴ /M/s. In addition, the logKb is recorded as 7.02 in [18], 6.84 in [19] and 6.75 in data set [20]. Also, the results for the deltaG in data set [21], in data set [22] and in data set [23] were -8.36 kcal/mol, -8.6 kcal/mol and -8.75 kcal/mol, respectively. Also, the deltaH in data set [24] is -1.59 kcal/mol. In addition, the deltaS in data set [25] amounted to 96.76 J/mol/K. The pKa at 50 µM in data set [26] turned out to be 7.56. Besides, in [27], the logD stood at 2.6.

As for `O=C(O)/C(O)=C/C(=O)c1ccc(-n2ccnc2)cc1`, the MIC in data set [1] is 496 µM; in data set [2], 496 µM; in [3] it was > 128 µg/mL; in data set [4] it was 248 µM; in [5], 124 µM; in data set [6], > 128 µg/mL. In addition, the MIC was > 128 µg/mL in [7], 496 µM in data set [8] and > 128 µg/mL in data set [9].

For the molecule `O=C(O)/C(O)=C/C(=O)c1ccc(N2CCOCC2)cc1`, the MIC in [1], in [2], in [3], in [4], in data set [5] and in data set [6] was > 128 µg/mL in each case. Also, the MIC in data set [7], in [8] and in [9] was > 128 µg/mL throughout.

With `Cc1cc(C)c(C(=O)/C=C(\O)C(=O)O)cc1C`, the MIC in data set [1], in [2], in data set [3], in data set [4], in data set [5] and in data set [6] was > 128 µg/mL each time. Moreover, the MIC in data set [7], in data set [8] and in data set [9] was > 128 µg/mL in each case.
